Test results taken from ChEMBL document CHEMBL4382247, “A novel series of napabucasin derivatives as orally active inhibitors of signal transducer and activator of transcription 3 (STAT3)” (Eur J Med Chem, 2019).
Converted amounts (≈) assume the structure as drawn.

Key:
CT26 = test: Antiproliferative activity against mouse CT26 cells after 72 hrs by MTT assay; assay type: functional, cell-based; details: CT26, 72 h
In short: (§1)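 Cells seeded at 5 × 10^3 per well and cultured 24 h before compound addition at varied concentrations, then grown a further 72 h; 0.5% DMSO as solvent control. MTT (5mg/ml solution) added for 4 h, formazan dissolved in DMSO, absorbance read at 570nm. Each treatment in triplicate; Mean ± SD.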

HepG2 = test: Antiproliferative activity against human HepG2 cells after 72 hrs by MTT assay; assay type: functional, cell-based; details: HepG2, 72 h; in short: as §1
[1] = Aqueous solubility of the compound in water at 2 mg after 24 hrs by HPLC analysis; assay type: physicochemical
In short: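 Aqueous solubility measured by HPLC against calibration standards at 15–125 µg/mL. Values are the mean of at least three determinations ± SD.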

PC-3 = test: Antiproliferative activity against human PC3 cells after 72 hrs by MTT assay; assay type: functional, cell-based; details: PC-3, 72 h; in short: as §1
U-251 = test: Antiproliferative activity against human U251 cells after 72 hrs by MTT assay; assay type: functional, cell-based; details: U-251, 72 h; in short: as §1
HT-29 = test: Antiproliferative activity against human HT-29 cells after 72 hrs by MTT assay; assay type: functional, cell-based; details: HT-29, 72 h; in short: as §1

Row | Compound | IC50 (CT26) [µM] | IC50 (HepG2) [µM] | solubility at 24 h [1] [µM] | IC50 (PC-3) [µM] | IC50 (U-251) [µM] | IC50 (HT-29) [µM]
1 | CCN1CCN(C(=O)c2cc3c(o2)C(=O)c2ccccc2C3=O)CC1 | 0.59 | > 10 | 241 (≈ 81.5 µg/mL) | 2.06 | 0.87 | 0.21
2 | O=C1c2ccccc2C(=O)c2oc(C(=O)N3CCN(c4cccc(C(F)(F)F)c4)CC3)cc21 | – | > 10 | – | > 10 | > 10 | > 10
3 | O=C(/C=C/c1ccccc1)c1cc2c(o1)C(=O)c1ccccc1C2=O | > 10 | > 10 | – | > 10 | > 10 | > 10
4 | O=C1c2ccccc2C(=O)c2oc(C(=O)N3CCC(c4cccc(Cl)c4)CC3)cc21 | – | > 10 | – | > 10 | > 10 | > 10
5 | COc1ccc(C2CCN(C(=O)c3cc4c(o3)C(=O)c3ccccc3C4=O)CC2)cc1 | – | > 10 | – | 9.64 | > 10 | > 10
6 | O=C1c2ccccc2C(=O)c2oc(C(=O)N3CCSCC3)cc21 | 1.35 | 9.63 | < 76.5 | 5.83 | 3.1 | 1.65
7 | O=C(NCCc1ccccc1)c1cc2c(o1)C(=O)c1ccccc1C2=O | – | > 10 | – | > 10 | > 10 | > 10
8 | Cn1cccc1/C=C/C(=O)c1cc2c(o1)C(=O)c1ccccc1C2=O | 2.48 | > 10 | – | > 10 | 1.5 | 0.87
9 | O=C(/C=C/c1cccs1)c1cc2c(o1)C(=O)c1ccccc1C2=O | > 10 | > 10 | – | > 10 | 2.2 | 1.52
10 | CC(=O)c1cc2c(o1)C(=O)c1ccccc1C2=O [NAPABUCASIN] | 2.5 | 6.6 | < 62.5 | 5.25 | 2.6 | 1.6
11 | O=C(NC1CCCCC1)c1cc2c(o1)C(=O)c1ccccc1C2=O | – | > 10 | – | > 10 | 3.02 | > 10
12 | COC(=O)CC1CCN(C(=O)c2cc3c(o2)C(=O)c2ccccc2C3=O)CC1 | – | 9.66 | – | > 10 | 5.92 | > 10
13 | O=C1c2ccccc2C(=O)c2oc(C(=O)N3CCC(c4ccc(F)cc4)CC3)cc21 | – | > 10 | – | > 10 | > 10 | > 10
14 | O=C1c2ccccc2C(=O)c2oc(C(=O)N3CCCCC3)cc21 | 0.95 | > 10 | – | > 10 | 2.16 | 1.57
15 | O=C(NC12CC3CC(CC(C3)C1)C2)c1cc2c(o1)C(=O)c1ccccc1C2=O | – | > 10 | – | > 10 | > 10 | > 10
16 | CC1(C)CCC(NC(=O)c2cc3c(o2)C(=O)c2ccccc2C3=O)CC1 | – | 11.2 | – | > 10 | 2.65 | > 10
17 | O=C(NCCN1CCOCC1)c1cc2c(o1)C(=O)c1ccccc1C2=O | 0.05 | > 10 | < 70.6 | 7.19 | 1.63 | 0.37
18 | CN1CCN(C(=O)c2cc3c(o2)C(=O)c2ccccc2C3=O)CC1 | 0.26 | 5.27 | 337 (≈ 109 µg/mL) | 4.58 | 1.37 | 0.39
19 | O=C(NCCN1CCCC1)c1cc2c(o1)C(=O)c1ccccc1C2=O | 0.2 | 1.75 | – | 4.45 | 0.9 | 0.3
20 | O=C(NCCc1ccc(Cl)cc1)c1cc2c(o1)C(=O)c1ccccc1C2=O | – | > 10 | – | > 10 | 3.36 | > 10
21 | COc1ccc(CCNC(=O)c2cc3c(o2)C(=O)c2ccccc2C3=O)cc1 | – | > 10 | – | > 10 | 6.32 | > 10
22 | O=C1c2ccccc2C(=O)c2oc(C(=O)N3CCOCC3)cc21 | 0.57 | 7.3 | 162 (≈ 50.5 µg/mL) | 6.84 | 2.19 | 0.86
23 | O=C1CCN(C(=O)c2cc3c(o2)C(=O)c2ccccc2C3=O)CC1 | 0.61 | 2.5 | 118 (≈ 38.1 µg/mL) | > 10 | 0.58 | 1.13
24 | O=C(/C=C/c1ccc(-c2ccccc2)cc1)c1cc2c(o1)C(=O)c1ccccc1C2=O | > 10 | > 10 | – | > 10 | > 10 | > 10
25 | O=C1c2ccccc2C(=O)c2oc(C(=O)N3CCCC3)cc21 | 0.58 | > 10 | – | 9.65 | 2.18 | 1.08
